Test [1] deals with Escherichia coli. Briefly: In vitro antibacterial activity was measured against nalidixic acid resistant strain 1 from Escherichia coli KC-14. It is filed as functional. The method, boiled down:
(§1)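 MIC by serial 2-fold agar dilution on Mueller–Hinton agar, inoculum about 10^6 CFU/mL. Plates were incubated 37 °C for 18 h. MIC was the lowest concentration preventing visible growth.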

Test [2] relates to Escherichia coli. As to the kind of experiment: In vitro antibacterial activity was measured against nalidixic acid resistant strain 2 from Escherichia coli KC-14. It is filed as functional. The gist of the method:
as §1

Test [3] has as its system Escherichia coli. Briefly: In vitro antibacterial activity was measured against nalidixic acid resistant strain 3 from Escherichia coli KC-14. It is filed as functional. The method, boiled down: as §1
For test [4], the system named is Escherichia coli. As to the kind of experiment: In vitro antibacterial activity was measured against nalidixic acid resistant strain 4 from Escherichia coli KC-14. The class given is functional. The method, boiled down: as §1
The test system of test [5] is Escherichia coli. As to the kind of experiment: In vitro antibacterial activity was measured against nalidixic acid resistant strain 5 from Escherichia coli KC-14. It is filed as functional. The method, boiled down: as §1
The test system of test [6] is Escherichia coli. Briefly: In vitro antibacterial activity was measured against nalidixic acid resistant strain 6 from Escherichia coli KC-14. The class given is functional. The method, boiled down: as §1
The test system of test [7] is Escherichia coli. Briefly: In vitro antibacterial activity was measured against nalidixic acid resistant strain 7 from Escherichia coli KC-14. The class given is functional. The gist of the method:
as §1

The subject of test [8] is Escherichia coli. As to the kind of experiment: The effect on systematic infection in mice infected with Escherichia coli KC-14, administered perorally. It is filed as functional. The method, boiled down:
(§2)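 Male ddY mice (20–22 g), five per group, received 0.5 mL bacterial dilution intraperitoneally at 35 or 500 times the 50% lethal dose. Compound was given orally 1 h postinfection, suspended in 0.5% sodium (carboxymethyl)cellulose or dissolved in sterile distilled water. Survival was scored after 1 week. Oral ED50 was reported with 95% confidence limits.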

Test [9] has as its system Escherichia coli. As to the kind of experiment: In vitro antibacterial activity against Escherichia coli KC-14, Ec(K), (gram-negative). The class given is functional. The method, boiled down: (§3)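 MIC by serial 2-fold agar dilution on Mueller–Hinton agar; inoculum about 10^6 CFU/mL; MIC taken as lowest concentration preventing visible growth after 18 h at 37 °C.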
Test [10] deals with Enterococcus faecalis. As to the kind of experiment: In vitro antibacterial activity against Enterococcus faecalis IID 682,[…],(gram-positive). It is filed as functional. The method, boiled down:
as §3

For test [11], the system named is Pseudomonas aeruginosa. Briefly: In vitro antibacterial activity against Pseudomonas aeruginosa IFO 3445,Pa(I),(gram-negative). It is filed as functional. The gist of the method: as §3
The subject of test [12] is Staphylococcus aureus. Briefly: The effect on systematic infection in mice infected with Staphylococcus aureus IID 803, administered perorally. The class given is functional. The gist of the method:
as §2

The subject of a further test is Klebsiella pneumoniae. As to the kind of experiment: In vitro antibacterial activity against klebsiella pneumoniae B54,Kp,(gram-negative). It is filed as functional.
In test [13] the test system is Staphylococcus aureus. As to the kind of experiment: In vitro antibacterial activity against staphylococcus aureus IID 803,(gram-positive). It is filed as functional. The gist of the method: as §3
Test [14] has as its system Staphylococcus epidermidis. Briefly: In vitro antibacterial activity against staphylococcus epidermidis IAM 1296, (gram-positive). The class given is functional. The method, boiled down: as §3
The test system of test [15] is Pseudomonas aeruginosa. Briefly: In vitro antibacterial activity against Pseudomonas aeruginosa E-2,Pa(E),(gram-negative). The class given is functional. The gist of the method: as §3
Test [16] deals with Pseudomonas aeruginosa. As to the kind of experiment: The effect on systematic infection in mice infected with Pseudomonas aeruginosa E-2, administered perorally. It is filed as functional.
Test [17] concerns Staphylococcus aureus. Briefly: In vitro antibacterial activity against staphylococcus aureus FDA 209P JC-1,Sa(F)(gram-positive). The class given is functional. The gist of the method: as §3
Test [18] deals with Escherichia coli. As to the kind of experiment: In vitro antibacterial activity against Escherichia coli NIHJ JC-2,(gram-negative).
Test [19] relates to Pseudomonas aeruginosa. As to the kind of experiment: The effect on systematic infection in mice infected with Pseudomonas aeruginosa, administered perorally. The class given is functional. The method, boiled down:
as §2

The subject of test [20] is Enterococcus faecalis. As to the kind of experiment: In vitro antibacterial activity against Enterococcus faecalis IID 682,Ef.([…]). The class given is functional. The method, boiled down: as §3

The text below walks through data of ChEMBL document CHEMBL1126175, “Synthesis and antibacterial activity of new tetracyclic quinolone antibacterials” (J Med Chem, 1992).

In brackets after ≈: the same amount, converted by molar mass. Some results are limits rather than exact numbers.

In the case of `CCn1cc(C(=O)O)c(=O)c2ccc(C)nc21` [NALIDIXIC ACID], the MIC (as a rule, the lowest concentration that inhibits growth of the organism) in the test with Escherichia coli [1] was over 1600 µg/mL; against Escherichia coli [2], over 1600 µg/mL; against Escherichia coli [3], 200 µg/mL (≈ 861 µM); against Escherichia coli [4], 100 µg/mL (≈ 431 µM); against Escherichia coli [5], 100 µg/mL (≈ 431 µM); against Escherichia coli [6] it was 100 µg/mL (≈ 431 µM). The MIC with Escherichia coli [7] amounted to 100 µg/mL (≈ 431 µM).

Regarding `CN1CCN(c2c(F)cc3c(=O)c(C(=O)O)c4scc5n4c3c2OC5)CC1.Cl`, the ED50 with Escherichia coli [8] came to 1.01 mg/kg; in the test on Staphylococcus aureus [12], 8.1 mg/kg; in the test with Pseudomonas aeruginosa [16] it was 17.7 mg/kg. Further, the MIC worked out at 1.56 µg/mL against Escherichia coli [1]; 3.13 µg/mL with Escherichia coli [2]; 0.39 µg/mL against Escherichia coli [3]; 0.2 µg/mL with Escherichia coli [4]; 0.39 µg/mL in the test with Escherichia coli [5]; 0.39 µg/mL in the test on Escherichia coli [6]. Besides, the MIC amounted to 0.2 µg/mL against Escherichia coli [7]; 0.1 µg/mL against Escherichia coli [9]; 0.39 µg/mL in the test on Enterococcus faecalis [10]; 0.78 µg/mL against Pseudomonas aeruginosa [11]; 0.1 µg/mL in the test on Klebsiella pneumoniae; 0.1 µg/mL in the test on Staphylococcus aureus [13]. For the same compound, the minimum inhibitory concentration (MIC) came out at 0.2 µg/mL in [14], 0.78 µg/mL with Pseudomonas aeruginosa [15], 0.1 µg/mL in the test with Staphylococcus aureus [17] and 0.1 µg/mL in the test on Escherichia coli [18].

`CC1COc2c(N3CCNCC3)c(F)cc3c(=O)c(C(=O)O)cn1c23` (centres undefined): the ED50 in the test on Escherichia coli [8] is 1.1 mg/kg; with Pseudomonas aeruginosa [19], 22.9 µg/mL (≈ 65.9 µM); in the test with Staphylococcus aureus [12], 11.5 mg/kg. Further, the MIC against Escherichia coli [1] turned out to be 6.25 µg/mL (≈ 18 µM); with Escherichia coli [2] it was 6.25 µg/mL (≈ 18 µM); with Escherichia coli [3] it was 0.78 µg/mL (≈ 2.25 µM); against Escherichia coli [4] it was 0.39 µg/mL (≈ 1.12 µM); against Escherichia coli [5] it was 0.78 µg/mL (≈ 2.25 µM); against Escherichia coli [6], 0.78 µg/mL (≈ 2.25 µM). In addition, the MIC against Escherichia coli [7] amounted to 0.39 µg/mL (≈ 1.12 µM); against Escherichia coli [9], 0.1 µg/mL (≈ 0.288 µM); against Enterococcus faecalis [10] it was 1.56 µg/mL (≈ 4.49 µM); against Pseudomonas aeruginosa [11], 1.56 µg/mL (≈ 4.49 µM); against Klebsiella pneumoniae, 0.1 µg/mL (≈ 0.288 µM); with Staphylococcus aureus [13], 0.39 µg/mL (≈ 1.12 µM). Further, the MIC is 0.78 µg/mL (≈ 2.25 µM) in test [14], 1.56 µg/mL (≈ 4.49 µM) against Pseudomonas aeruginosa [15], 0.39 µg/mL (≈ 1.12 µM) in the test on Staphylococcus aureus [17] and 0.1 µg/mL (≈ 0.288 µM) in the test on Escherichia coli [18].

Consider `O=C(O)c1c(=O)c2cc(F)c(N3CCC(O)C3)c3c2n2c(csc12)CO3` (centres undefined), for which the MIC in the test on Escherichia coli [1] is over 3.13 µg/mL; with Escherichia coli [2], over 3.13 µg/mL; against Escherichia coli [3], 0.78 µg/mL (≈ 2.07 µM); in the test with Escherichia coli [4] it was 0.78 µg/mL (≈ 2.07 µM); in the test on Escherichia coli [5], 0.78 µg/mL (≈ 2.07 µM); with Escherichia coli [6] it was 0.39 µg/mL (≈ 1.04 µM). For the same compound, the MIC was determined as 0.2 µg/mL (≈ 0.531 µM) with Escherichia coli [7]; 0.05 µg/mL (≈ 0.133 µM) against Escherichia coli [9]; 0.2 µg/mL (≈ 0.531 µM) in the test with Enterococcus faecalis [10]; 0.39 µg/mL (≈ 1.04 µM) in the test with Pseudomonas aeruginosa [11]; 0.05 µg/mL (≈ 0.133 µM) against Klebsiella pneumoniae; 0.025 µg/mL (≈ 0.0664 µM) in the test on Staphylococcus aureus [13]. Besides, the MIC in test [14] is 0.2 µg/mL (≈ 0.531 µM); in the test with Pseudomonas aeruginosa [15] it was 0.39 µg/mL (≈ 1.04 µM); against Staphylococcus aureus [17] it was 0.025 µg/mL (≈ 0.0664 µM); in the test on Escherichia coli [18], 0.05 µg/mL (≈ 0.133 µM).

Consider `COc1c(F)cc2c(=O)c(C(=O)O)c3scc4n3c2c1OC4`, for which the MIC is 0.78 µg/mL (≈ 2.43 µM) in the test on Escherichia coli [9]; 6.25 µg/mL (≈ 19.5 µM) with Enterococcus faecalis [10]; 6.25 µg/mL (≈ 19.5 µM) against Enterococcus faecalis [20]; 3.13 µg/mL (≈ 9.74 µM) in the test on Pseudomonas aeruginosa [11]; 0.2 µg/mL (≈ 0.623 µM) in the test on Klebsiella pneumoniae; 0.2 µg/mL (≈ 0.623 µM) with Staphylococcus aureus [13]. For the same compound, the MIC in test [14] worked out at 0.39 µg/mL (≈ 1.21 µM); against Pseudomonas aeruginosa [15] it was 6.25 µg/mL (≈ 19.5 µM); against Staphylococcus aureus [17], 0.2 µg/mL (≈ 0.623 µM).

`CC1CN(c2c(F)cc3c(=O)c(C(=O)O)c4scc5n4c3c2OC5)CCN1` (centres undefined): the MIC against Escherichia coli [9] stood at 0.1 µg/mL (≈ 0.257 µM); in the test with Enterococcus faecalis [10], 0.78 µg/mL (≈ 2 µM); against Pseudomonas aeruginosa [11] it was 1.56 µg/mL (≈ 4.01 µM); against Klebsiella pneumoniae it was 0.1 µg/mL (≈ 0.257 µM); in the test with Staphylococcus aureus [13], 0.2 µg/mL (≈ 0.514 µM); in test [14], 0.78 µg/mL (≈ 2 µM). Besides, the MIC is 0.78 µg/mL (≈ 2 µM) against Pseudomonas aeruginosa [15], 0.2 µg/mL (≈ 0.514 µM) in the test with Staphylococcus aureus [17] and 0.2 µg/mL (≈ 0.514 µM) in the test with Escherichia coli [18].
